This note sets out measurements from ChEMBL document CHEMBL1157010, “Synthesis and in vivo evaluation of 3,4-disubstituted gababutins” (Bioorg Med Chem Lett, 2010).

Data set [1] in a line: Displacement of [3H]gabapentin from Voltage-dependent calcium channel subunit alpha-2/delta in pig cerebral cortex by scintillation counting. It counts as tissue-based, Sus scrofa.
The subject of data set [2] is Rattus norvegicus. Put plainly: Antiinflammatory activity against carrageenan-induced thermal hyperalgesia in rat assessed as paw withdrawal from heat at 30 mg/kg, po after 2 hrs. It counts as functional, organism-based. More on the design: dose 30 mg/kg. The procedure, abridged: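 Rats received intraplantar carrageenan in the paw, and inflammation and hyperalgesia developed within 2 h. At that point the compound was given orally. Reversal of thermal hyperalgesia was read as time to paw withdrawal. Significance was tested against vehicle (P <0.05, P <0.01).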

In data set [3] the test system is Rattus norvegicus. Put plainly: Sedative activity in rat at > 100 mg/kg, po. It counts as organism-based. More on the design: dose 100 mg/kg, route oral. The note with it: in vivo.
Data set [4] is described as follows: Bioavailability in rat. It counts as ADME, organism-based. The note with it: in vivo.
The nature of data set [5]: Elimination half life in rat. It counts as ADME, organism-based. The note with it: in vivo, read-out: beta t1/2 (converted).
Data set [6] in a line: Clearance in rat. It counts as ADME, organism-based. The note with it: in vivo.
Data set [7] is described as follows: Tmax in rat. It counts as ADME, organism-based. The note with it: in vivo.
The nature of data set [8]: Lipophilicity, log D at pH 7.4. It counts as physicochemical. The note with it: buffer.
Data set [9] relates to Rattus norvegicus. Kind of data set: Anxiolytic activity in po dosed rat water lick conflict model of anxiety assessed as increase in number of shocks received. It counts as functional. The method in brief: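 Rat drinking-conflict model with oral dosing across a range of doses. The read-out was the mean number of shock episodes received per rat over 10 min, where a greater number of shocks indicates reduced anxiety. The minimum effective dose was determined, with significance tested against vehicle (P <0.05).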

For data set [10], the system named is Rattus norvegicus. Kind of data set: Sedative activity in rat water lick conflict model of anxiety at 100 mg/kg, po. It counts as organism-based. More on the design: dose 100 mg/kg, route oral. Particulars: in vivo.

Active and inactive are the calls of the source. The rule behind the calls is not given here.

In the case of `CC[C@@H]1C[C@](CN)(CC(=O)O)C[C@@H]1CC`, the IC50 in [1] was found to be 4200 nM.
On the same count and under the same terms, under `C[C@@H]1CC(CN)(CC(=O)O)C[C@H]1C` stands 882 nM.
As to `C[C@@H]1C[C@](CN)(CC(=O)O)C[C@@H]1C`, the IC50 in data set [1] is 153 nM.
The same measure, in the same setting: under `C[C@@H]1C[C@@](CN)(CC(=O)O)C[C@@H]1C` stands 107 nM; under `C[C@@H]1CC[C@@](CN)(CC(=O)O)C1`, 71 nM.
In the case of `C[C@@H]1CC[C@](CN)(CC(=O)O)C1`, in data set [1], the IC50 came to 30 nM.
The same measure, in the same setting: under `CCC[C@H]1CC(CN)(CC(=O)O)C[C@@H]1C` (mixture of isomers) stands 21 nM.
For `CC[C@H]1CC(CN)(CC(=O)O)C[C@@H]1CC` (racemic), the IC50 in data set [1] came out at 1100 nM.
For the molecule `C[C@H]1CC(CN)(CC(=O)O)C[C@@H]1C` (relative stereo) [ATAGABALIN], the IC50 in [1] was determined as 22 nM. For the same molecule, in the data set with Rattus norvegicus [2], the outcome was Active. The Activity entry in the data set on Rattus norvegicus [3] is “Toxic”; in the data set on Rattus norvegicus [9] it was “Dose-dependent effect”; in the data set with Rattus norvegicus [10], “Toxic”. The bioavailability in [4] was determined as 87%. For the same molecule, the half-life in [5] is 2.4 h. The same molecule gave a clearance in data set [6] of 4 mL/min/kg. The Tmax in data set [7] came out at 1.2 h. This molecule displayed a logD in data set [8] of -1. Moreover, the minimal effective dose in the data set with Rattus norvegicus [9] (read-out: MED) stood at 10 mg/kg.
